Compounds with a hit are over-represented: about 3.7% of the library has one in this group of screens.
KCNQ1 inh – inhibitors of human KCNQ1 potassium channel | P51787 | CHO-K1 KCNQ1, FluxOR thallium flux fluorescence; stronger effect = higher value | B-score at 10 µM | 310,000 tested, 1.3% active | AID 2642;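 active = compounds whose thallium flux B-score, printed positive for inhibition, exceeds three library SD while starting fluorescence stays within three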;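 note: channel opened by potassium depolarization with thallium stimulus after 20 min compound exposure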
Target sequence (P51787 whole entry, looked up): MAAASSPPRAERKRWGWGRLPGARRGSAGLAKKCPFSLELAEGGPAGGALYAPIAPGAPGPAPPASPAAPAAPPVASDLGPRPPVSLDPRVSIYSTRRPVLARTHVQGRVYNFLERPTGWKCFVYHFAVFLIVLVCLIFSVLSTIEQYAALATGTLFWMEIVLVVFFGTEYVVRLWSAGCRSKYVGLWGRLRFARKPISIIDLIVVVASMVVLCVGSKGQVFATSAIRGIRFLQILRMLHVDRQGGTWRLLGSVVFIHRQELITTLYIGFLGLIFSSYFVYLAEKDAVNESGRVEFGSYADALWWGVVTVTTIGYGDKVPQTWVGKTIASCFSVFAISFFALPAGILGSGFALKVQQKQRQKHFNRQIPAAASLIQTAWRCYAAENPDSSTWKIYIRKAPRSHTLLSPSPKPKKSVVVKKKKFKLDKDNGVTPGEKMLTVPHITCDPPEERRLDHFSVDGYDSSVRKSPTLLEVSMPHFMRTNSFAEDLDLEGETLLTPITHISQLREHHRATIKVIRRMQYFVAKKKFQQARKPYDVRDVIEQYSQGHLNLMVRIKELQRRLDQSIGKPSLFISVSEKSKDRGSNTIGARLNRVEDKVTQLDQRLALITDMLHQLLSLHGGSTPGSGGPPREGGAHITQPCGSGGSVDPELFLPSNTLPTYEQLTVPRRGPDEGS
KCNK9 inh – inhibitors of human KCNK9 two-pore domain potassium channel; Q9NPC2; HEK293 KCNK9, FluxOR thallium flux fluorescence; stronger effect = lower value; B-score at 10 µM; 310,000 tested, 1.2% active; AID 488922;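 active = ratio B-score over 3 SD below the library mean, with starting fluorescence within 5 SD of its mean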;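 note: negative B-score means less thallium flux so channel inhibition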
KCNK3 inh – human KCNK3 channel inhibition, primary screen; O14649; CHO-KCNK3 thallium flux, FluxOR fluorescence; stronger effect = lower value; B-score at 10 µM; 340,000 tested, 0.84% active; AID 602410;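 active = B-score under library mean minus 4 SD, starting fluorescence ratio at most library mean plus 5 SD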;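 note: more negative B-score means stronger inhibition of thallium flux through KCNK3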
KCNQ1 act – human KCNQ1 channel potentiation or activation; P51787; CHO-K1 KCNQ1, thallium flux FluxOR fluorescence; stronger effect = higher value; B-score at 10 µM; 310,000 tested, 0.35% active; AID 2648;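 active = fluorescence ratio B-score, a plate-corrected score, at least three library SD, with initial intensity B-score within 5 SD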
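Assay system: CHO-K1 cells stably expressing KCNQ1; Medium: assay buffer with matched DMSO; Also added: K+/Tl+ depolarizing stimulus; Dosing: single dose; Timing: dye 90 min, compound 20 min, room temperature; Measured by: kinetic FluxOR thallium fluorescence, 10-s 1-Hz baseline, 110-s post-stimulus read; Read-out: peak-minus-minimum fluorescence over initial fluorescence, negative-control normalized, B-scored.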
Kir21 inh – Kir2.1 (mouse) channel inhibition | P35561 | HEK293-Kir2.1, FluxOR thallium flux fluorescence; stronger effect = lower value | B-score at 10 µM | 310,000 tested, 0.85% active | AID 1672;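 active = fluorescence ratio B-score at or below minus 3 SD of library scores, with starting-brightness B-score within 2 SD, cut at about -4.2 in these data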;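 note: channel flux triggered by added potassium and thallium sulfate stimulus; B-score of peak minus minimum fluorescence over baseline after thallium stimulus; more negative B-score means stronger Kir2.1 block with less thallium influx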
hERG rescue – shields human hERG channel from block by proarrhythmic agents; Q12809; CHO-hERG, FluxOR thallium flux, dofetilide IC70 present; activation (rescue from dofetilide block), less the hit threshold, % at 10 µM; 310,000 tested, 0.51% active;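 active = activation above the mean of controls blocked by dofetilide plus 5 SD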;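 note: thallium influx through hERG after potassium depolarization seen as dye fluorescence rise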
Each line names hits and unclear results; the compound was inactive in the other large screens.

O=C(COC(=O)CCc1ccccc1)NNC(=O)c1ccccc1	none (no result: KCNQ1 inh, KCNK9 inh, KCNQ1 act, Kir21 inh, hERG rescue)
COC(=O)c1ccc(C(=O)OC)c(NC(=O)CCc2ccc(C)o2)c1	hERG rescue 45
CCN(CC)C(=O)[C@H]1CC(CC(=O)NCCC2=CCCCC2)C(=O)N2CCc3c([nH]c4ccc(OC)cc34)[C@]12C (some centres undefined)	none (no result: KCNQ1 inh, KCNK9 inh, KCNQ1 act, Kir21 inh, hERG rescue)
O=C(NC1CCCCC1)C(Cc1ccccc1)NS(=O)(=O)c1cccs1 (centres undefined)	hERG rescue 7.9
COc1ccc(NC(=O)c2cncn2-c2ccccc2)cc1	none
COC(=O)/C(=C/c1cn(C)c2ccccc12)[N+](=O)[O-]	Kir21 inh -5.31 (no result: KCNK3 inh)
O=C(NCCn1cccn1)C1CCC(=O)N(CCc2ccccc2)C1 (centres undefined)	none
COc1cccc(CNc2ccc(C)c(Cl)c2)c1	none
O=[N+]([O-])c1ccc(N=Nc2c(Cl)cc(O)cc2Cl)cc1	KCNQ1 inh 8, Kir21 inh -6.9
N=c1sccn1CC(=O)Nc1cccc(Oc2ccccc2)c1	Kir21 inh -4.3
OCCN1CCN(CC(O)COc2ccc(C34CC5CC(CC(C5)C3)C4)cc2)CC1 (centres undefined)	Kir21 inh -4.44
CCOC(=O)CN1NC2(CCC(C(C)(C)C)CC2)NC1=S (centres undefined)	hERG rescue 8.7
Cc1ccc(S(=O)(=O)N2CCOCC2)cc1NC(=O)COC(=O)CNC(=O)c1ccc(C(C)(C)C)cc1	none
Cc1ccc(NC(=S)NCC(C)CSc2ccc(Cl)cc2)cc1 (centres undefined)	KCNQ1 inh 8
CC(=O)Nc1ccc(C2=CC(=O)C[C@H](c3ccc4c(c3)OCO4)C2)cc1	none (no result: KCNQ1 inh, KCNK9 inh, KCNQ1 act, Kir21 inh, hERG rescue)
Cc1cccc(C)c1-n1nnnc1S(=O)(=O)Cc1ccccc1Cl	KCNK3 inh -8.7 (no result: KCNQ1 inh, KCNK9 inh, KCNQ1 act, Kir21 inh, hERG rescue)
COc1cccc(NC(=O)c2ccc(C(=O)c3ccccc3)o2)c1	none
CCOc1ccc(NC(=O)CN(C)C(=O)c2cc([N+](=O)[O-])ccc2N2CCOCC2)cc1OCC	none
COc1ccc(C(C)=O)cc1CSc1nnc(Nc2ccccc2C)s1	Kir21 inh -4.31
CCC(C)C(NC(=O)c1ccccc1NC(=O)c1ccc(OC)cc1)C(=O)NCc1ccco1 (centres undefined)	KCNQ1 inh 7
O=C(NC1CCCC1)C(=O)N(Cc1cccnc1)C(C(=O)NC1CCCC1)c1ccco1 (centres undefined)	none
CCCCOn1c(C)c(C(=O)OCC)c2c3no[n+]([O-])c3ccc21	none
CN(C(=S)NC(=O)c1ccc(Cl)cc1)C1CCCCC1	KCNQ1 act 12
Cc1ccc(-c2nn(-c3ccccc3)cc2CO)cc1	none
C/C(=N\NC(N)=S)C1C2C3CC4C5CC(C42)C1C53 (centres undefined)	Kir21 inh -6
COc1ccc(C(=O)NC(CC(=O)O)c2cc([N+](=O)[O-])ccc2Cl)cc1 (centres undefined)	none
CC(C)Cn1c(=O)c(C(=O)N/N=C/c2cccc(F)c2)c(O)c2ccccc21	KCNQ1 act 9
CCOc1ccc(S(=O)(=O)N(CC)CC(=O)NCc2ccncc2)cc1	none
CCCc1c(C)nc2c(OC)cccc2c1SCC(=O)O	hERG rescue 4.7
COc1ccc(-n2cc(-c3ccc(C)cc3)[n+]3c2SCC3)cc1	KCNQ1 inh 7
Cc1ccc2c(c1)Oc1ccccc1C=C2C(=O)O	none
CC1CCCC(N2CCN(S(=O)(=O)c3ccccc3)CC2)C1 (centres undefined)	none
COc1ccc([C@H]2[C@H](C(=O)OC(C)(C)C)N3N=Cc4ccccc4C3C23C(=O)c2ccccc2C3=O)cc1OC (some centres undefined)	none
COc1ccc(CCC(C)NCC(C)c2ccccc2)cc1 (centres undefined)	Kir21 inh -4.4
CC(=O)Nc1ccc(S(=O)(=O)N(C)CC(=O)OCC(=O)Nc2cc(C)on2)cc1	none (no result: KCNQ1 inh, KCNK9 inh, KCNQ1 act, Kir21 inh, hERG rescue)
CN(C)S(=O)(=O)NCC1CCCN(Cc2ccc(-c3ccccc3)cc2)C1 (centres undefined)	none
COc1ccc(CN2CCN(Cc3cccc4nonc34)CC2CCO)c(C)c1C (centres undefined)	hERG rescue 5.3
COc1ccc(-n2c(-c3ccco3)nc3c(cnn3-c3ccccc3C)c2=O)cc1	none
COc1cc(OC)cc(C(=O)Nn2c(C)nc3ccccc3c2=O)c1	none
CN(CC(=O)Nc1cccc(F)c1)C(=O)c1ccccc1OCCOc1ccccc1	none
Cc1ccc(-n2nc(C)cc2Nc2ncc(Cl)cc2Cl)cc1	none
